Paper PMC13022283 (Scientific Reports, 2026)

Columns and labels:
MTT assay = format: cell-based, human; conditions: human, MCF-7 breast cancer cells, MCF-7, 100 μM; for cytotoxicity at 24 h, 100 µM: % Cytotoxicity ± SD; for viability at 24 h, 100 µM: % Viability
h-NTPDase2 = biological target: T1, h-NTPDase2 (Homo sapiens, UniProt Q9Y5L3); test: h-NTPDase activity assay; format: biochemical; conditions: for inhibition at 100 µM: read-out: % Inhibition h-NTPDase2
T1 sequence (Q9Y5L3 1-495): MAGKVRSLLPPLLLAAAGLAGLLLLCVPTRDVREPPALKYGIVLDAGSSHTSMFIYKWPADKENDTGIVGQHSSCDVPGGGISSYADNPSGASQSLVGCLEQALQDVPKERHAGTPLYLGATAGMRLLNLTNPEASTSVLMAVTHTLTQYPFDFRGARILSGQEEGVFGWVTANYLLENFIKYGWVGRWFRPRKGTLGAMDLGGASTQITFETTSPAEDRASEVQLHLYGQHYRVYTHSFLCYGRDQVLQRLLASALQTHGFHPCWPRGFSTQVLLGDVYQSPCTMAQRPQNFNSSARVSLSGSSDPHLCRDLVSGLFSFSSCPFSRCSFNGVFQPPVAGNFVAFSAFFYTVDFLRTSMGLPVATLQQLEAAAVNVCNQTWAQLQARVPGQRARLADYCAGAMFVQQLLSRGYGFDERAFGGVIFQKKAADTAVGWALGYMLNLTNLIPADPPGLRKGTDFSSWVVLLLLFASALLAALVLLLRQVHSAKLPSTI

h-NPP1 = biological target: T2, h-NPP1 (Homo sapiens, UniProt P22413); test: h-NPP1 activity assay; format: biochemical; conditions: for inhibition at 100 µM: read-out: % Inhibition h-NPP1
T2 sequence (P22413 1-925): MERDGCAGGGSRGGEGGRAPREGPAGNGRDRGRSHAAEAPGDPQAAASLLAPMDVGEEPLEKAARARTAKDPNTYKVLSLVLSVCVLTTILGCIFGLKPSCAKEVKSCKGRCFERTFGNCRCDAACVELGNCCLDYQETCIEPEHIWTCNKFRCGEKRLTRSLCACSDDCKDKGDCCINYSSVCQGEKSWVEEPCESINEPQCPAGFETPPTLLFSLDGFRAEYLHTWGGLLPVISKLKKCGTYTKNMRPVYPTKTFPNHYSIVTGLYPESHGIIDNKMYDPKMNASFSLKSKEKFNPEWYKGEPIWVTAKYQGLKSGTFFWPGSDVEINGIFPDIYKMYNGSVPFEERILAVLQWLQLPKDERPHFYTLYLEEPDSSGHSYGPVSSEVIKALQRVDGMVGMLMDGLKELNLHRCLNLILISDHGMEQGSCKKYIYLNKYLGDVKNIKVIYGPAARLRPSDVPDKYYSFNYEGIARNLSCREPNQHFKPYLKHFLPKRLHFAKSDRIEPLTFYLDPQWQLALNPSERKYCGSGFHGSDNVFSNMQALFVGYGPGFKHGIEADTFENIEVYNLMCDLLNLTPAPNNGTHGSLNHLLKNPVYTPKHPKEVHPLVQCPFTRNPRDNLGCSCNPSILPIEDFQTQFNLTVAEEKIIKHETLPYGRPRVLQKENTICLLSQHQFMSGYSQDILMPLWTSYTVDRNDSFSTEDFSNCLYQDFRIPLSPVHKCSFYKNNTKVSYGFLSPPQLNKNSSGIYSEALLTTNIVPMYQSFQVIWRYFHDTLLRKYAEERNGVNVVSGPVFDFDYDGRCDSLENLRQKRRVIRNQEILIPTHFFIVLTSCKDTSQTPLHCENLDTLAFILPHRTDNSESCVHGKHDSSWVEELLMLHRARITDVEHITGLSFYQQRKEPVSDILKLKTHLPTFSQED

h-e5’NT = biological target: T3, h-e5’NT (Homo sapiens, UniProt P21589); test: h-e5’NT activity assay; format: biochemical; conditions: for inhibition at 100 µM: read-out: % Inhibition h-e5’NT
T3 sequence (P21589 27-574): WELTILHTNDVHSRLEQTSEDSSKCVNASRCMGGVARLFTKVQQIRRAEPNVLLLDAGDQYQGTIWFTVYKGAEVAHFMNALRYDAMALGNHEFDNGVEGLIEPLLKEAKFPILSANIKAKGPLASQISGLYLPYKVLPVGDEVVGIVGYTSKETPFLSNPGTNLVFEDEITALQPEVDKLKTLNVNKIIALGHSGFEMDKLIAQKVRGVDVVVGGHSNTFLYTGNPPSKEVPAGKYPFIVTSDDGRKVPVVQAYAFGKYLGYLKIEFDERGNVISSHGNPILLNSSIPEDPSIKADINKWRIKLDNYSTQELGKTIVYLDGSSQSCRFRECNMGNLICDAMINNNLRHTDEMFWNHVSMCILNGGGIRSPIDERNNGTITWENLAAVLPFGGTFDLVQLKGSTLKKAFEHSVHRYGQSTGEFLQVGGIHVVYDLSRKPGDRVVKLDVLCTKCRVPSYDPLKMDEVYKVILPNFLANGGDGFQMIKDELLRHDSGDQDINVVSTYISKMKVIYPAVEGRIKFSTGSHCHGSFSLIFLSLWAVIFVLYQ
In short: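 Human ecto-5′-nucleotidase from transfected COS-7 cells was pre-incubated 10 min at 37 °C with compound (0.1 mM final) in 50 mM Tris–HCl with MgCl₂ and CaCl₂, pH 7.4. The reaction was started with AMP (2 mM solution as added) and run 20 min at 37 °C. Released phosphate was detected with malachite green at 630 nm, in triplicate.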

h-NTPDase8 = biological target: T4, h-NTPDase8 (Homo sapiens, UniProt Q5MY95); test: h-NTPDase activity assay; format: biochemical; conditions: for inhibition at 100 µM: read-out: % Inhibition h-NTPDase8, at 100 µM
T4 sequence (Q5MY95 1-495): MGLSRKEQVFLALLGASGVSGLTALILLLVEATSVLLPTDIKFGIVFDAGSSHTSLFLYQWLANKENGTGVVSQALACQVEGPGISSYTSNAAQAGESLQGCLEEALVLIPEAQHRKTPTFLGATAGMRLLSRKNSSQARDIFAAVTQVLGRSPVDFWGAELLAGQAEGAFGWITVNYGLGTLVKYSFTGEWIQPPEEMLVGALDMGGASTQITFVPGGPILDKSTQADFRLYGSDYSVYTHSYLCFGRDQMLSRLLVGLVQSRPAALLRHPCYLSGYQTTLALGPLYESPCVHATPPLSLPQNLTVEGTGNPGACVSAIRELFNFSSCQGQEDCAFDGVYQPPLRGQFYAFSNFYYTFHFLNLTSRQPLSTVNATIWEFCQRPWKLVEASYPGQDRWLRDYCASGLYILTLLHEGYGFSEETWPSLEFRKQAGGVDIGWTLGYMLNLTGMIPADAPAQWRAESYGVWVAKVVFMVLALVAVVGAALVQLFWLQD

Compound	inhibition at 100 µM (h-NTPDase2) [%]	inhibition at 100 µM (h-NPP1) [%]	inhibition at 100 µM (h-e5’NT) [%]	IC50 (h-NTPDase8) [nM]	inhibition at 100 µM (h-NTPDase8) [%]	IC50 (h-NTPDase2) [µM]	IC50 (h-e5’NT) [nM]	IC50 (h-NPP1) [nM]	cytotoxicity at 24 h, 100 µM (MTT assay) [%]	viability at 24 h, 100 µM (MTT assay) [%]
O=C(NCc1ccc(F)cc1)c1ccc2ncccc2c1 [Compound 4b, N-(4-fluorobenzyl)quinoline-6-carboxamide]	26.2	44.8	37	440 ± 80	83	–	–	–	25.1 ± 6.08	74.9
Cc1ccc(CNC(=O)c2ccc3ncccc3c2)cc1 [Compound 4c, N-(4-methylbenzyl)quinoline-6-carboxamide]	68.4	45.2	50.7	990 ± 130	70.9	6.39 ± 1.07	190 ± 10	–	42.2 ± 0.81	57.8
O=C(Nc1c(F)cccc1F)c1ccc2ncccc2c1 [Compound 4d, N-(2,6 difluorophenyl)quinoline-6-carboxamide]	80.1	54.5	35.6	–	33	0.92 ± 0.17	–	730 ± 90	48 ± 12.7	52
O=C(Nc1ccc(F)cc1F)c1ccc2ncccc2c1 [Compound 4e, N-(2,4 difluorophenyl)quinoline-6-carboxamide]	36.4	34.6	66.9	–	39.5	–	540 ± 90	–	14.6 ± 2.48	85.4

The next lines start with results.

inhibition at 100 µM (h-NTPDase2) [%]	inhibition at 100 µM (h-NPP1) [%]	inhibition at 100 µM (h-e5’NT) [%]	IC50 (h-NTPDase8) [nM]	inhibition at 100 µM (h-NTPDase8) [%]	IC50 (h-NTPDase2) [µM]	IC50 (h-e5’NT) [nM]	IC50 (h-NPP1) [nM]	Compound	cytotoxicity at 24 h, 100 µM (MTT assay) [%]	viability at 24 h, 100 µM (MTT assay) [%]
33.9	43.7	82	–	20.4	–	340 ± 70	–	O=C(Nc1ccccn1)c1ccc2ncccc2c1 [Compound 4g, N-(pyridin-2-yl)quinoline-6-carboxamide]	47.4 ± 1.8	52.6
28.3	33.9	87	3290 ± 360	65.6	–	390 ± 100	–	O=C(Nc1ccccc1I)c1ccc2ncccc2c1 [Compound 4h, N-(2-iodophenyl)quinoline-6-carboxamide]	49.7 ± 2.17	50.3
18.6	67.7	28.4	–	27	–	–	110 ± 20	O=C(Nc1ccc(I)cc1)c1ccc2ncccc2c1 [Compound 4k, N-(4-Iodophenyl)quinoline-6-carboxamide]	56.9 ± 16.9	43 to 45
41.2	29.4	61	–	26.1	–	470 ± 260	–	Cc1ccc(F)cc1NC(=O)c1ccc2ncccc2c1 [Compound 4l, N-(5-fluoro 2-methylphenyl)quinoline-6-carboxamide]	39.5 ± 15.5	60.5
